Common to all, as to type: functional
Experiment [1] has as its system Mycobacterium avium complex sp. In words: Antimycobacterial activity against Mycobacterium avium complex N018 infected C57BL/6J mouse assessed as spleen bacterial count at 100 mg/kg/day dosed through gavage route administered for 28 days post bacterial challenge measured 2 days after last dose. An outline of the steps: (§1)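 Mice given 1.0 × 10^7 to 3.0 × 10^7 CFU in 100 μl via tail vein; daily gavage dosing began day 21 for 28 days; distilled-water controls. Sacrifice 48 h after last dose. Organ portions homogenized in 1 ml saline, diluted in 7H9, plated on 7H10; log10 CFU/organ, mean ± SEM, 5 mice/group. Experiment run twice; ANOVA with Fisher's PLSD.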

For experiment [2] the test system is unchanged. In words: Antimycobacterial activity against Mycobacterium avium complex N084 infected C57BL/6J mouse assessed as lung bacterial count at 100 mg/kg/day dosed through gavage route administered for 28 days post bacterial challenge measured 2 days after last dose. An outline of the steps:
as §1

Experiment [3] deals with Mycobacterium intracellulare. The experiment is described as follows: Antimycobacterial activity against Mycobacterium intracellular JATA52-01 after 14 days by broth microdilution method. The note with it: JATA52-01, 336 h. An outline of the steps:
(§2)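 Broth microdilution in Middlebrook 7H9 (OADC, Tween 80, glycerol); twofold dilutions giving final 0.125–128 μg/ml; inoculum 1.0 × 10^5 CFU/well; 14 days at 37°C. MIC = lowest concentration completely inhibiting growth. Triplicate tests. Inocula from 7H10 agar colonies (21 days) subcultured in 7H9 for 7 days at 37°C, stored at −80°C.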

Experiment [4] has as its system Mycobacterium avium complex sp. The experiment is described as follows: Antimycobacterial activity against Mycobacterium avium complex N016 after 14 days by broth microdilution method. The settings on record: N016, 336 h. The method in brief:
as §2
For orientation: Broth dilution looks for growth in wells or tubes with falling amounts of substance.

Experiment [5] shares this test system. The experiment is described as follows: Antimycobacterial activity against Mycobacterium avium complex N018 after 14 days by broth microdilution method. The settings on record: N018, 336 h. The method in brief: as §2
For experiment [6] the test system is unchanged. The experiment is described as follows: Antimycobacterial activity against Mycobacterium avium complex N084 after 14 days by broth microdilution method. The note with it: N084, 336 h. An outline of the steps: as §2
Experiment [7] shares this test system. The experiment is described as follows: Antimycobacterial activity against Mycobacterium avium complex after 14 days by broth microdilution method. The note with it: 336 h. An outline of the steps: as §2
Experiment [8] concerns Mycobacterium avium. The experiment is described as follows: Antimycobacterial activity against Mycobacterium avium JATA51-01 infected C57BL/6J mouse assessed as lung bacterial count at 100 mg/kg/day dosed through gavage route administered for 28 days post bacterial challenge measured 2 days after last dose. An outline of the steps:
(§3)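 Mice infected via tail vein with 1.0 × 10^7 to 3.0 × 10^7 CFU in 100 μl saline; daily oral gavage started day 21, for 28 days; distilled-water controls; sacrificed 48 h after last dose; lungs, liver, spleen homogenized in saline, serially diluted in 7H9, plated on 7H10 agar; log10 CFU/organ, mean ± SEM, 5 mice/group; ANOVA with Fisher's PLSD; experiment done twice.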

The test system of experiment [9] is Mycobacterium avium. In words: Antimycobacterial activity against Mycobacterium avium JATA51-01 infected C57BL/6J mouse assessed as liver bacterial count at 100 mg/kg/day dosed through gavage route administered for 28 days post bacterial challenge measured 2 days after last dose. An outline of the steps:
as §3

Experiment [10] concerns Mycobacterium avium. In words: Antimycobacterial activity against Mycobacterium avium JATA51-01 infected C57BL/6J mouse assessed as spleen bacterial count at 100 mg/kg/day dosed through gavage route administered for 28 days post bacterial challenge measured 2 days after last dose. An outline of the steps: as §3
The test system of experiment [11] is Mycobacterium intracellulare. In words: Antimycobacterial activity against Mycobacterium intracellular JATA52-01 infected C57BL/6J mouse assessed as lung bacterial count at 100 mg/kg/day dosed through gavage route administered for 28 days post bacterial challenge measured 2 days after last dose. The method in brief:
as §1

Experiment [12] concerns Mycobacterium intracellulare. The experiment is described as follows: Antimycobacterial activity against Mycobacterium intracellular JATA52-01 infected C57BL/6J mouse assessed as liver bacterial count at 100 mg/kg/day dosed through gavage route administered for 28 days post bacterial challenge measured 2 days after last dose. An outline of the steps: as §1
Experiment [13] deals with Mycobacterium intracellulare. The experiment is described as follows: Antimycobacterial activity against Mycobacterium intracellular JATA52-01 infected C57BL/6J mouse assessed as spleen bacterial count at 100 mg/kg/day dosed through gavage route administered for 28 days post bacterial challenge measured 2 days after last dose. The method in brief:
as §1

The subject of experiment [14] is Mycobacterium avium complex sp. In words: Antimycobacterial activity against Mycobacterium avium complex N016 infected C57BL/6J mouse assessed as lung bacterial count at 100 mg/kg/day dosed through gavage route administered for 28 days post bacterial challenge measured 2 days after last dose. The method in brief:
as §1

For experiment [15] the test system is unchanged. The experiment is described as follows: Antimycobacterial activity against Mycobacterium avium complex N016 infected C57BL/6J mouse assessed as liver bacterial count at 100 mg/kg/day dosed through gavage route administered for 28 days post bacterial challenge measured 2 days after last dose. An outline of the steps: as §1
For experiment [16] the test system is unchanged. The experiment is described as follows: Antimycobacterial activity against Mycobacterium avium complex N016 infected C57BL/6J mouse assessed as spleen bacterial count at 100 mg/kg/day dosed through gavage route administered for 28 days post bacterial challenge measured 2 days after last dose. The method in brief:
as §1

Experiment [17] shares this test system. In words: Antimycobacterial activity against Mycobacterium avium complex N018 infected C57BL/6J mouse assessed as lung bacterial count at 100 mg/kg/day dosed through gavage route administered for 28 days post bacterial challenge measured 2 days after last dose. The method in brief: as §1
Experiment [18] has the same test system. In words: Antimycobacterial activity against Mycobacterium avium complex N018 infected C57BL/6J mouse assessed as liver bacterial count at 100 mg/kg/day dosed through gavage route administered for 28 days post bacterial challenge measured 2 days after last dose. An outline of the steps:
as §1

For experiment [19] the test system is unchanged. In words: Antimycobacterial activity against Mycobacterium avium complex N084 infected C57BL/6J mouse assessed as liver bacterial count at 100 mg/kg/day dosed through gavage route administered for 28 days post bacterial challenge measured 2 days after last dose. The method in brief: as §1
Experiment [20] shares this test system. The experiment is described as follows: Antimycobacterial activity against Mycobacterium avium complex N084 infected C57BL/6J mouse assessed as spleen bacterial count at 100 mg/kg/day dosed through gavage route administered for 28 days post bacterial challenge measured 2 days after last dose. The method in brief:
as §1

The test system is the same in experiment [21]. In words: Antimycobacterial activity against Mycobacterium avium complex N018 infected C57BL/6J mouse assessed as liver bacterial count at 200 mg/kg/day dosed through gavage route administered for 28 days post bacterial challenge measured 2 days after last dose. The method in brief:
as §1

Experiment [22] has the same test system. In words: Antimycobacterial activity against Mycobacterium avium complex N018 infected C57BL/6J mouse assessed as lung bacterial count at 200 mg/kg/day dosed through gavage route administered for 28 days post bacterial challenge measured 2 days after last dose. The method in brief:
as §1

The test system is the same in experiment [23]. The experiment is described as follows: Antimycobacterial activity against Mycobacterium avium complex N018 infected C57BL/6J mouse assessed as spleen bacterial count at 200 mg/kg/day dosed through gavage route administered for 28 days post bacterial challenge measured 2 days after last dose. An outline of the steps:
as §1

The subject of experiment [24] is Mycobacterium avium. The experiment is described as follows: Antimycobacterial activity against Mycobacterium avium JATA51-01 after 14 days by broth microdilution method. The note with it: JATA51-01, 336 h. The method in brief:
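Broth microdilution in 7H9 (10% OADC, 0.05% Tween 80, 0.2% glycerol); twofold drug dilutions, final 0.125–128 μg/ml; inoculum 1.0 × 10^5 CFU/well from 7-day 37°C subculture of 21-day 7H10 colonies; 14 days at 37°C; MIC = lowest concentration with complete growth inhibition; triplicate.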

In experiment [25] the test system is Mycobacterium avium. The experiment is described as follows: Antimycobacterial activity against Mycobacterium avium JATA51-01 infected C57BL/6J mouse assessed as lung bacterial count at 200 mg/kg/day dosed through gavage route administered for 28 days post bacterial challenge measured 2 days after last dose. An outline of the steps:
as §3

The test system of experiment [26] is Mycobacterium avium. In words: Antimycobacterial activity against Mycobacterium avium JATA51-01 infected C57BL/6J mouse assessed as liver bacterial count at 200 mg/kg/day dosed through gavage route administered for 28 days post bacterial challenge measured 2 days after last dose. The method in brief: as §3
For experiment [27], the system named is Mycobacterium avium. The experiment is described as follows: Antimycobacterial activity against Mycobacterium avium JATA51-01 infected C57BL/6J mouse assessed as spleen bacterial count at 200 mg/kg/day dosed through gavage route administered for 28 days post bacterial challenge measured 2 days after last dose. An outline of the steps: as §3
For experiment [28], the system named is Mycobacterium intracellulare. In words: Antimycobacterial activity against Mycobacterium intracellular JATA52-01 infected C57BL/6J mouse assessed as lung bacterial count at 200 mg/kg/day dosed through gavage route administered for 28 days post bacterial challenge measured 2 days after last dose. An outline of the steps: as §1
Experiment [29] concerns Mycobacterium intracellulare. In words: Antimycobacterial activity against Mycobacterium intracellular JATA52-01 infected C57BL/6J mouse assessed as liver bacterial count at 200 mg/kg/day dosed through gavage route administered for 28 days post bacterial challenge measured 2 days after last dose. An outline of the steps: as §1
Experiment [30] has as its system Mycobacterium intracellulare. The experiment is described as follows: Antimycobacterial activity against Mycobacterium intracellular JATA52-01 infected C57BL/6J mouse assessed as spleen bacterial count at 200 mg/kg/day dosed through gavage route administered for 28 days post bacterial challenge measured 2 days after last dose. An outline of the steps:
as §1

Experiment [31] concerns Mycobacterium avium complex sp. The experiment is described as follows: Antimycobacterial activity against Mycobacterium avium complex N016 infected C57BL/6J mouse assessed as lung bacterial count at 200 mg/kg/day dosed through gavage route administered for 28 days post bacterial challenge measured 2 days after last dose. An outline of the steps:
as §1

Experiment [32] has the same test system. In words: Antimycobacterial activity against Mycobacterium avium complex N016 infected C57BL/6J mouse assessed as liver bacterial count at 200 mg/kg/day dosed through gavage route administered for 28 days post bacterial challenge measured 2 days after last dose. An outline of the steps: as §1
Experiment [33] has the same test system. In words: Antimycobacterial activity against Mycobacterium avium complex N016 infected C57BL/6J mouse assessed as spleen bacterial count at 200 mg/kg/day dosed through gavage route administered for 28 days post bacterial challenge measured 2 days after last dose. The method in brief: as §1
The test system is the same in experiment [34]. The experiment is described as follows: Antimycobacterial activity against Mycobacterium avium complex N084 infected C57BL/6J mouse assessed as lung bacterial count at 200 mg/kg/day dosed through gavage route administered for 28 days post bacterial challenge measured 2 days after last dose. The method in brief: as §1
For experiment [35] the test system is unchanged. The experiment is described as follows: Antimycobacterial activity against Mycobacterium avium complex N084 infected C57BL/6J mouse assessed as liver bacterial count at 200 mg/kg/day dosed through gavage route administered for 28 days post bacterial challenge measured 2 days after last dose. The method in brief:
as §1

Experiment [36] shares this test system. In words: Antimycobacterial activity against Mycobacterium avium complex N084 infected C57BL/6J mouse assessed as spleen bacterial count at 200 mg/kg/day dosed through gavage route administered for 28 days post bacterial challenge measured 2 days after last dose. An outline of the steps: as §1

Among the data in ChEMBL document CHEMBL1137643, “In vitro and in vivo activities of novel fluoroquinolones alone and in combination with clarithromycin against clinically isolated Mycobacterium avium complex strains in Japan” (2007) are log10cfu, MIC and MIC90 values, retold here.

In brackets after ≈: the same amount, converted by molar mass.

A word on the MIC: it is the smallest concentration in the dilution series that meets the test's criterion for growth inhibition. High values mean a less susceptible organism, low ones a more susceptible organism. What is called MIC90 is an inhibitory concentration at the 90% level, which refers to growth in some studies and to a panel of isolates in others. High values mean lower susceptibility, low ones higher susceptibility. Consider `COc1c(N2C[C@@H]3CCCN[C@@H]3C2)c(F)cc2c(=O)c(C(=O)O)cn(C3CC3)c12` [MOXIFLOXACIN], for which the log10cfu in [1] amounted to 6.6; in [2], 7.9; with Mycobacterium avium [8], 8.83; with Mycobacterium avium [9], 9.68; in the experiment on Mycobacterium avium [10], 9.18; in experiment [11] it was 4.83. For the same compound, the log10cfu in [12] is reported as 4.76; in [13], 4.15; in [14], 5.35; in experiment [15] it was 6.53; in [16], 6.6; in experiment [17], 5.79. The values for the log10cfu in experiment [18], in experiment [19] and in experiment [20] were 7.09, 7.78 and 7.39, respectively. In addition, the MIC in experiment [3], in experiment [4], in experiment [5] and in [6] was 0.5 µg/mL (≈ 1.25 µM) in each case. Moreover, the MIC90 in experiment [7] amounted to 2 µg/mL (≈ 4.98 µM).
As for `CC[C@H]1OC(=O)[C@H](C)[C@@H](O[C@H]2C[C@@](C)(OC)[C@@H](O)[C@H](C)O2)[C@H](C)[C@@H](O[C@@H]2O[C@H](C)C[C@H](N(C)C)[C@H]2O)[C@](C)(OC)C[C@@H](C)C(=O)[C@H](C)[C@@H](O)[C@]1(C)O` [CLARITHROMYCIN], the log10cfu in experiment [21] turned out to be 5.03; in [22], 2.18; in experiment [23], 4.06; with Mycobacterium avium [25] it was 7.1; with Mycobacterium avium [26] it was 8.12; with Mycobacterium avium [27] it was 7.1. Moreover, the log10cfu in [28] came out at 3.17; in experiment [29], 3.2; in experiment [30], 3.16; in experiment [31] it was 3.94; in [32], 5.91; in [33], 5.36. For the same compound, the log10cfu turned out to be 5.28 in [34], 4.58 in [35] and 4.3 in experiment [36]. Further, the MIC with Mycobacterium avium [24] turned out to be 2 µg/mL (≈ 2.67 µM); in [3], 0.5 µg/mL (≈ 0.668 µM); in experiment [4], 2 µg/mL (≈ 2.67 µM); in experiment [5] it was 0.5 µg/mL (≈ 0.668 µM); in experiment [6] it was 0.5 µg/mL (≈ 0.668 µM). In experiment [7], the MIC90 amounted to 64 µg/mL (≈ 85.6 µM).
